Experimental findings from the M2OR odorant receptor database are described below.

Common to all, as to conditions: stereoisomer not certain
One assay addresses T1, UniProt Q8VGC6.
T1 sequence (whole entry): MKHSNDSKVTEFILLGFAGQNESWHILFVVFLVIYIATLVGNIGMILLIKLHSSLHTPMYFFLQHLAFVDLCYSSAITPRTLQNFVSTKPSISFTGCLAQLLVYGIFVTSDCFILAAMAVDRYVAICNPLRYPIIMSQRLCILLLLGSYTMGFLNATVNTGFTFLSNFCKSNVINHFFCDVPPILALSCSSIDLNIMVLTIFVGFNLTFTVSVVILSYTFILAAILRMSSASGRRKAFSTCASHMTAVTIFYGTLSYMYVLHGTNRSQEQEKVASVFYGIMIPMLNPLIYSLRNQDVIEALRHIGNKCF
A digest of the protocol:
(§1)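 Assay methods differ from source to source, frequently being transient luciferase assays in mammalian cell lines. For each receptor–molecule pair, the label responsive (active) applies when the original authors judged the measured signal statistically different from baseline, and non-responsive (inactive) applies otherwise.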

For a further assay, the target named is T2, UniProt Q8VGD7.
T2 sequence (whole entry): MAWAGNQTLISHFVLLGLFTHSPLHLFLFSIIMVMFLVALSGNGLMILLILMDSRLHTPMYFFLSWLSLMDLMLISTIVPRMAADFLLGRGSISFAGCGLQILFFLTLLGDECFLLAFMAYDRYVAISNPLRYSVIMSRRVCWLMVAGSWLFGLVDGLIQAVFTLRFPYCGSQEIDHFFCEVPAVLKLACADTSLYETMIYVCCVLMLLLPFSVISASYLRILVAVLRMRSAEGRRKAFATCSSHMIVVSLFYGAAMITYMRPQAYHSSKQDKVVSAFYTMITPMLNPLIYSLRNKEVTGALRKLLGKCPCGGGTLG
A digest of the protocol: as §1

The target in the next assay is T3, UniProt Q8VGH1.
T3 sequence (whole entry): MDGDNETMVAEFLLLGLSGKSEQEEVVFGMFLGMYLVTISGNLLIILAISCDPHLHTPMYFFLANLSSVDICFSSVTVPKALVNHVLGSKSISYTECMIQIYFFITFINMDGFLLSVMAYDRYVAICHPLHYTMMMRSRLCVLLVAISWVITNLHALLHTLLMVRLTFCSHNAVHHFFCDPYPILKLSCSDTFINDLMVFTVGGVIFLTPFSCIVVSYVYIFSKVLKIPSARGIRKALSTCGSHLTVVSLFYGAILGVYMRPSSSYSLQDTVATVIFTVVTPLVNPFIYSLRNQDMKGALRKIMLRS
A digest of the protocol:
as §1

Another assay deals with T4, UniProt Q8VGJ1.
T4 sequence (whole entry): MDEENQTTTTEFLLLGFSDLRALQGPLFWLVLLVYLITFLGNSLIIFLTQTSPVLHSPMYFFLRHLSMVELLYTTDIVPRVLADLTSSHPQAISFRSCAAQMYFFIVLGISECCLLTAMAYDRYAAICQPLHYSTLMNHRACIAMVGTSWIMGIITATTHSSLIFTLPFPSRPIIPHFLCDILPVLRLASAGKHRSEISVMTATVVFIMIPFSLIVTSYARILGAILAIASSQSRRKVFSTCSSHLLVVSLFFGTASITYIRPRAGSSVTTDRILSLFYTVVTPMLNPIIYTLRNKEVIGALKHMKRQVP
An outline of the steps:
as §1

The target of another assay is T5, UniProt Q8VGJ3.
T5 sequence (whole entry): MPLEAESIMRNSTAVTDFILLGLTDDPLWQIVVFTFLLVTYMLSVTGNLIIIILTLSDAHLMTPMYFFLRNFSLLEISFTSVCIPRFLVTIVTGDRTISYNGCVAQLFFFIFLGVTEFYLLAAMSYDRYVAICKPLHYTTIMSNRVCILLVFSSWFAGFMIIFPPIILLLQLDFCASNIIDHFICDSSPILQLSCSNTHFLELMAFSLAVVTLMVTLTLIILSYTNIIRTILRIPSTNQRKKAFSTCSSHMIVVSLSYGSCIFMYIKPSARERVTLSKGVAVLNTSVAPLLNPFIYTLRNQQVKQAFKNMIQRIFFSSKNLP
A digest of the protocol:
as §1

The target of the next assay is T6, UniProt Q8VGJ5.
T6 sequence (whole entry): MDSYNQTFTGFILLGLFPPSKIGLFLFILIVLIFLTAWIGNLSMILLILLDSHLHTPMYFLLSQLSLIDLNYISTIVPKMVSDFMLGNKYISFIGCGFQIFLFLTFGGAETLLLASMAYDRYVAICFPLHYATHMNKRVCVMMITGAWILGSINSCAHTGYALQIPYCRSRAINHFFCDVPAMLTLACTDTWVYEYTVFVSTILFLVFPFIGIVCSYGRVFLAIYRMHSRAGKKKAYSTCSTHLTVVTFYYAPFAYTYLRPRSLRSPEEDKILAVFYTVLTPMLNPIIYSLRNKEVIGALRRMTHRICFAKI
An outline of the steps:
as §1

The target of another assay is T7, UniProt Q8VGL0.
T7 sequence (whole entry): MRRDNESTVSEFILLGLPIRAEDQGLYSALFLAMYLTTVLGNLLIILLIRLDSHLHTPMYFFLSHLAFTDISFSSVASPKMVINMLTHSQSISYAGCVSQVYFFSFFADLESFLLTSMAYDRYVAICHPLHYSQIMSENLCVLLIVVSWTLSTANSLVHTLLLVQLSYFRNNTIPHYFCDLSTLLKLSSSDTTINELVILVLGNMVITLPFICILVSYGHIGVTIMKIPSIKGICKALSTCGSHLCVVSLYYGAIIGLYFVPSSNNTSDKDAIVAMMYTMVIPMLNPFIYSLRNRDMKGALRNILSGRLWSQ
An outline of the steps: as §1

In the next assay the target is T8, UniProt Q8VGL7.
T8 sequence (whole entry): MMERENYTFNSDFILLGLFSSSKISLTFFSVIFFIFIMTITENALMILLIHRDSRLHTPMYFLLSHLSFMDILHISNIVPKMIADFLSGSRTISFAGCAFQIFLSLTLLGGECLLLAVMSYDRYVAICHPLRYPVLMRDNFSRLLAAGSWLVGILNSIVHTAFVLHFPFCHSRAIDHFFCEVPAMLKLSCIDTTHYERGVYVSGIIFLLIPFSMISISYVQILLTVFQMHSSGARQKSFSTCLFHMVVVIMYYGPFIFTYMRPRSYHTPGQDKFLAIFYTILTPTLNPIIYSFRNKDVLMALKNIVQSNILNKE
An outline of the steps: as §1

The next assay has as its target T9, UniProt Q8VGM2.
T9 sequence (whole entry): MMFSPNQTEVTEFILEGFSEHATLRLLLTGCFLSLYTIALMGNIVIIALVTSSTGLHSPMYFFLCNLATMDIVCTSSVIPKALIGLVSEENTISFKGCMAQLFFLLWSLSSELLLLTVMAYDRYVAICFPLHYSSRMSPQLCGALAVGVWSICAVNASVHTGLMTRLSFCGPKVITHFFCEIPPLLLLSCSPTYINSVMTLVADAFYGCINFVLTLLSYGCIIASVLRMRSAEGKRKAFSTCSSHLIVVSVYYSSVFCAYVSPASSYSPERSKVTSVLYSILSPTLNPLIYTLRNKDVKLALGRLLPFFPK
A digest of the protocol:
as §1

Another assay concerns the target T10, UniProt Q8VGP6.
T10 sequence (whole entry): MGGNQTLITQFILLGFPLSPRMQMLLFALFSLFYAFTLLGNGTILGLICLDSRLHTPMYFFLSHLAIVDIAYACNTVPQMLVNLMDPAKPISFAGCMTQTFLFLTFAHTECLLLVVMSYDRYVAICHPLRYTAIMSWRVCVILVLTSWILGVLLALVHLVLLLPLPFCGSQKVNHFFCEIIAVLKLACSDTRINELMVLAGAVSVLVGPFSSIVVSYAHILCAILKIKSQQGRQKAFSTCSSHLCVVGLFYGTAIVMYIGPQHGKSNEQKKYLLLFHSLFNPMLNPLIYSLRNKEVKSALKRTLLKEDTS
A digest of the protocol:
as §1

A further assay has as its target T11, UniProt Q8VGQ3.
T11 sequence (whole entry): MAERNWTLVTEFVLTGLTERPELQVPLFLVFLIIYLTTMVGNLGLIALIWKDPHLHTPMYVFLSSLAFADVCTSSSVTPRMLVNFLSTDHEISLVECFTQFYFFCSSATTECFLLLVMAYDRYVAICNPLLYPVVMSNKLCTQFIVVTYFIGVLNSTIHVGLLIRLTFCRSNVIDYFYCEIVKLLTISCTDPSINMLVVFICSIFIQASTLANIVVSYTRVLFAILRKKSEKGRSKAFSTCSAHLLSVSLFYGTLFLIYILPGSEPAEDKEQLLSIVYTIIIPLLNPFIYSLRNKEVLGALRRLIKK
A digest of the protocol:
as §1

Another assay deals with T12, UniProt Q8VGT4.
T12 sequence (whole entry): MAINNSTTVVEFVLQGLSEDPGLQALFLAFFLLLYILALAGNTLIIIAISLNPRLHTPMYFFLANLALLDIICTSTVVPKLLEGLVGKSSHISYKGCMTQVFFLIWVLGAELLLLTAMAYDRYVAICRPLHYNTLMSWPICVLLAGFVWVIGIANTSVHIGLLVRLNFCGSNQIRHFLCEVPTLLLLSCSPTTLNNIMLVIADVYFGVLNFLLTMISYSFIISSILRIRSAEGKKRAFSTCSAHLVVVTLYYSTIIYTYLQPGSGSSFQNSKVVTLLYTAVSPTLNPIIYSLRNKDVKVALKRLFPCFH
A digest of the protocol:
as §1

A further assay addresses T13, UniProt Q8VGU3.
T13 sequence (whole entry): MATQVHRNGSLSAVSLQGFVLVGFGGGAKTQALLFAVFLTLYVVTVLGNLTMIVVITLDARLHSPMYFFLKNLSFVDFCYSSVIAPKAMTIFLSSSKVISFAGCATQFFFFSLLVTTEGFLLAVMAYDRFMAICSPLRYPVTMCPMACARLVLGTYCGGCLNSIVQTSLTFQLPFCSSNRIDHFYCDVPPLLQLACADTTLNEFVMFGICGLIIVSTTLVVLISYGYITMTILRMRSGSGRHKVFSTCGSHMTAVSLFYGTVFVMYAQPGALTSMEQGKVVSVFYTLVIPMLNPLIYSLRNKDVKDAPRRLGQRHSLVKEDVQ
An outline of the steps:
as §1

For a further assay, the target named is T14, UniProt Q8VGV1.
T14 sequence (whole entry): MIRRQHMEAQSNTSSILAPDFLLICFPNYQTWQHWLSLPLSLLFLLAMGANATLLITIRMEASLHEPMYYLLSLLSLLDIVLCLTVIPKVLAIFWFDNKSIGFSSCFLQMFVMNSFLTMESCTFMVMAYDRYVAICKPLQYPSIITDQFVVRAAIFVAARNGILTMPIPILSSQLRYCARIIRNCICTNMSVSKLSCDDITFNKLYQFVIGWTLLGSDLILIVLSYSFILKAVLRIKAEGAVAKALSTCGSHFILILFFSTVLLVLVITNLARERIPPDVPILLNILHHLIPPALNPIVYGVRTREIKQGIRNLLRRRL
A digest of the protocol: as §1

Another assay concerns the target T15, UniProt Q8VGV7.
T15 sequence (whole entry): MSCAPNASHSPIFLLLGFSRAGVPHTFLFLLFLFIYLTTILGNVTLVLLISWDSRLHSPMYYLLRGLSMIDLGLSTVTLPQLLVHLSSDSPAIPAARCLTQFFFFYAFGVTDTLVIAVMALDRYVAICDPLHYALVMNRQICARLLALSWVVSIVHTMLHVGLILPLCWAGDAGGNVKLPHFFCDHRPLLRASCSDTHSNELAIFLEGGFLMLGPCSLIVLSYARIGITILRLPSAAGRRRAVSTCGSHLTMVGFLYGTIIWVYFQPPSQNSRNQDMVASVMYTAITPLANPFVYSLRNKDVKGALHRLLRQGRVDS
A digest of the protocol: as §1

In another assay the target is T16, UniProt Q8VGX3.
T16 sequence (whole entry): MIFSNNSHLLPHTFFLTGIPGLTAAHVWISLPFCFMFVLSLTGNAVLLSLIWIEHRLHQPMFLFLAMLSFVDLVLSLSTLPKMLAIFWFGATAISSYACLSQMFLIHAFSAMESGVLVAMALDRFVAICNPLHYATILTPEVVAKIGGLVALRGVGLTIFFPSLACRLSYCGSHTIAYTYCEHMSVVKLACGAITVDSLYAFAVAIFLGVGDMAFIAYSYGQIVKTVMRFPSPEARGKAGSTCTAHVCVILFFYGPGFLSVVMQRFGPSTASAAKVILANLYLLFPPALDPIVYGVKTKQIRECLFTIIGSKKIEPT
A digest of the protocol: as §1

A further assay concerns the target T17, UniProt Q8VGX5.
T17 sequence (whole entry): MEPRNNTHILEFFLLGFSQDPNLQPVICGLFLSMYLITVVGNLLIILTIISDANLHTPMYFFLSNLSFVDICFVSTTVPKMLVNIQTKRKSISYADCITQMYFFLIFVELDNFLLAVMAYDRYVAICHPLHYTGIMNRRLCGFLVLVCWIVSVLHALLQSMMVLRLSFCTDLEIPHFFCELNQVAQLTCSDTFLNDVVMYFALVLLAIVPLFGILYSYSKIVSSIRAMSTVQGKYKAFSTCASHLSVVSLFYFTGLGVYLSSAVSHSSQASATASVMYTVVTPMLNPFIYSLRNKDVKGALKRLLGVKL
An outline of the steps:
as §1

SMILES strings stand for the structures.

Regarding `CC12CCC(CC1=O)C2(C)C` (stereo unspecified), the “odorant receptor agonist call” value with UniProt Q8VGC6, with UniProt Q8VGH1, with UniProt Q8VGJ1, with UniProt Q8VGJ3, with UniProt Q8VGJ5 and in the assay with UniProt Q8VGL7 was “inactive” throughout. The “odorant receptor agonist call” value in the assay with UniProt Q8VGM2, in the assay with UniProt Q8VGP6, in the assay with UniProt Q8VGQ3, with UniProt Q8VGU3, with UniProt Q8VGV1 and with UniProt Q8VGV7 was “inactive” in each case. The “odorant receptor agonist call” value with UniProt Q8VGX3 was “inactive”. The “odorant receptor agonist call” value with UniProt Q8VGD7, in the assay with UniProt Q8VGL0, in the assay with UniProt Q8VGT4 and in the assay with UniProt Q8VGX5 was “active” throughout.
With `O=C(O)C1CCC1`, the “odorant receptor agonist call” value with UniProt Q8VGC6, with UniProt Q8VGJ3, with UniProt Q8VGL0, in the assay with UniProt Q8VGU3, with UniProt Q8VGV7 and with UniProt Q8VGX3 was “inactive” each time. Also, the “odorant receptor agonist call” value in the assay with UniProt Q8VGX5 was “inactive”.
With `c1ccccc1`, the “odorant receptor agonist call” value with UniProt Q8VGC6, with UniProt Q8VGD7, in the assay with UniProt Q8VGH1, with UniProt Q8VGJ1, in the assay with UniProt Q8VGJ3 and with UniProt Q8VGJ5 was “inactive” throughout. The “odorant receptor agonist call” value with UniProt Q8VGL0, with UniProt Q8VGL7, in the assay with UniProt Q8VGM2, with UniProt Q8VGP6, in the assay with UniProt Q8VGQ3 and with UniProt Q8VGT4 was “inactive” in each case. Also, the “odorant receptor agonist call” value with UniProt Q8VGU3, in the assay with UniProt Q8VGV1, with UniProt Q8VGV7, in the assay with UniProt Q8VGX3 and with UniProt Q8VGX5 was “inactive” each time.
